S1P1 ag pot: S1P1 agonists and agonism potentiators, primary screen, cell-based, primary and confirmation screens, CRE-bla reporter; S1P1 CRE-bla cells, forskolin, beta-lactamase FRET, potentiator mode; S1P1 agonist co-added at EC20, 2 nM; 100% = saturating reference agonist, 0% = basal; activation, % at 9.5 µM; actives 0.57% (n = 56,000); AID 449, 2006;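 active means activation above a cutoff set at the mean activation of all tested compounds plus 3 SD, cut at about 54% in these data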;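 further: forskolin at 4 µM as EC80 and the EC20 agonist is SEW2871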
5HT1a antag: human 5-HT1a receptor antagonists, primary screen, cell-based, CHO, Ga15 NFAT-bla reporter; AID 612, 2007; CHO 5-HT1a Ga15 NFAT-bla reporter, antagonist mode; actives 0.68% (n = 62,000); inhibition, % at 10 µM;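 active means inhibition above the mean of all tested compounds plus 3 SD, cut at about 43% in these data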;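 further: receptor stimulated by 5-CT agonist at 100 nM near EC80; beta-lactamase reporter measured by ratiometric fluorescence of a cleavable substrate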
Target sequence (P08908 whole entry, looked up): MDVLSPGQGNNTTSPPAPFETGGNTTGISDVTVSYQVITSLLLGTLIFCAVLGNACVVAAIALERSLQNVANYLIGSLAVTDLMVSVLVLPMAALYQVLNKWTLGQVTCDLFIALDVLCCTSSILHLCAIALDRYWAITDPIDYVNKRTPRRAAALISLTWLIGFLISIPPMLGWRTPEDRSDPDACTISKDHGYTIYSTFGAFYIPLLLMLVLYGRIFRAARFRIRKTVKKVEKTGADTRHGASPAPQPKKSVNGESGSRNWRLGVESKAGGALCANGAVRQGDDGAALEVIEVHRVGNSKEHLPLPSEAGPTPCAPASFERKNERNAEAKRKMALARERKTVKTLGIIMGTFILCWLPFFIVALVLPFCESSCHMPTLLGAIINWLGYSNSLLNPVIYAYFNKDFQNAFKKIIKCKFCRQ
HTR1A agonist: human 5-HT1a receptor agonists, primary screen, cell-based, CHO, Ga15 NFAT-bla reporter. CHO 5-HT1a Ga15 NFAT-bla reporter, FRET ratio; 0% basal, 100% maximal reference agonist. activation, % at 10 µM. actives 0.56% (n = 65,000);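 active means activation above the screen-wide mean activation plus 3 SD, cut at about 19% in these data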
HTR1E agonist: 5-HT1E receptor agonists, primary screen, cell-based, HTS; activation, % at 6 µM; actives 0.69% (n = 65,000); CHO 5-HT1E Ga15 NFAT-bla reporter, FRET; 0% DMSO wells, 100% control agonist wells; 5-hydroxytryptamine receptor 1E (Homo sapiens), P28566;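 active means activation above a set limit, the screen-wide mean activation plus 3 SD, cut at about 8.5% in these data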
5HT1E antag: 5-HT1E receptor antagonists, primary screen, cell-based, HTS; actives 0.99% (n = 65,000); AID 571, 2007; 5-hydroxytryptamine receptor 1E (Homo sapiens), P28566; CHO 5-HT1E Ga15 NFAT-bla reporter, FRET, antagonist; inhibition, % at 6 µM;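 active means inhibition above a set limit, the mean inhibition across every tested compound plus 3 SD, cut at about 29% in these data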;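 further: signal is the 460 over 535 nm emission ratio of beta-lactamase substrate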
S1P3 agonist: human S1P3 receptor agonists, primary screen, cell-based, primary and confirmation, NFAT-BLA reporter; Sphingosine 1-phosphate receptor 3 (Homo sapiens), Q99500; S1P3 NFAT-BLA reporter cells, agonism, FRET ratio; relative to 1 µM S1P, basal subtracted; activation, % at 4.5 µM; actives 0.1% (n = 60,000);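 active means activation above the screen-wide mean plus 3 SD, cut at about 4.5% in these data, passing the limit was not always enough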
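material = human S1P3 NFAT-BLA reporter CHO cells | schedule = 4 h compound at 37 °C, 2 h substrate at RT | measured by = fluorescent BLA substrate, ex 405 nm, em 460/535 nm ratio | controls = 1 µM S1P reference | replication = primary once, confirmation triplicate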
A number is an active result; – = inactive; · = no result shown. Shown are actives, neighbours in structure and some others; about 3% of the full set was active somewhere.

SMILES	S1P1 ag pot	5HT1a antag	HTR1A agonist	HTR1E agonist	5HT1E antag	S1P3 agonist
CCOC(=O)Cc1c(C)nc2c(-c3cccc(Br)c3)c[nH]n2c1=O	–	–	–	–	–	–
COc1cccc(-c2nc(-c3ccc(NC(=O)c4cccnc4)cc3)no2)c1	60	–	–	–	–	–
CCc1nc(NCc2ccco2)c2oc3ccccc3c2n1	·	–	–	–	34	·
CCn1c(SCC(=O)Nc2nc3ccccc3s2)nc2c(c1=O)SC(C)C2 (configuration not stated)	–	–	–	–	–	–
Cc1ccc(NC(=O)c2cc(-c3ccco3)on2)cc1C	72	–	–	–	–	–
CCOC(=O)c1nnn(-c2nonc2N)c1COc1cc(C)c(Cl)c(C)c1	–	49	–	–	–	–
O=C1CCCc2sc3c(c2N1)CCCCC3	–	–	–	11	–	–
Clc1ccccc1-c1nnc2sc(-c3ccncc3)nn12	–	–	–	–	–	–
COc1ccccc1-n1nnnc1SCc1cc2c(cc1Br)OCO2	–	–	–	–	29	–
CC1=C(C(=O)Nc2cccnc2)C(c2ccc(C(C)C)cc2)n2ncnc2N1 (configuration not stated)	–	–	–	–	–	–
COCCN1Cc2cccc(C(=O)NCc3ccccn3)c2C1=O	–	–	–	–	–	–
COc1cc(C(=O)OCn2nnc3ccccc3c2=O)cc(OC)c1OC	·	–	–	–	–	·
COC(=O)C1=C(C)NC(C)=C(C(=O)OC)C1c1ccccc1OCc1c(C)no[n+]1[O-]	–	–	–	–	–	–
COc1ccccc1N1CCN(CCOc2c(OC)cccc2OC)CC1	–	·	–	30	–	–
Cc1sc2nc(C3CC3)nc(NCCNS(C)(=O)=O)c2c1C	–	–	–	–	39	–
Cc1nn(Cc2ccc(Cl)c(Cl)c2)c(C)c1NC(=O)c1cc(-c2ccco2)on1	95.6	–	–	–	–	–
c1csc(CCNc2ncnc3sc4c(c23)CCC4)c1	153	–	–	–	–	–
CCc1c(C)sc(NC(=O)c2cc(-c3ccco3)on2)c1C#N	92	–	–	–	–	–
CCS(=O)(=O)NCCc1csc(C)n1	–	–	–	–	–	–
Cc1ccc(S(=O)(=O)N2CCCN(S(=O)(=O)c3ccc(C)cc3)CC2)cc1	·	–	–	19	–	–
CSc1nc2ccccc2n1CC(=O)Nc1ccccc1	–	–	–	–	–	–
Cc1c(C(=O)NCc2cccnc2)oc2ccccc12	–	–	–	–	33	–
Cc1nnc(SCCn2c(N(C)Cc3ccccc3)nc3c2c(=O)n(C)c(=O)n3C)s1	–	–	–	–	–	–
COc1ccc(Oc2ccc(S(=O)(=O)N3CCCCC3)cc2S(=O)(=O)N2CCCCC2)cc1	·	–	–	–	–	·
Oc1c(CN2CCCCC2)cc(Br)c2cccnc12	–	47	–	–	41	–
SMILES	S1P1 ag pot	5HT1a antag	HTR1A agonist	HTR1E agonist	5HT1E antag	S1P3 agonist
COc1ccccc1-c1nnc2sc(-c3cnccn3)nn12	–	–	–	–	–	–
Clc1ccc(Br)cc1-c1nc(-c2cccnc2)no1	·	–	–	–	–	–
Cc1noc(C(=O)N2CC3(C)CC2CC(C)(C)C3)c1Cl (configuration not stated)	–	–	–	–	–	–
CC(C)N(C)C1CCN(C(=O)Nc2ccc(Cl)c(Cl)c2)CC1	–	–	–	–	–	–
Cc1ccc(-n2c(SCC(N)=O)nnc2-c2cccnc2)c(C)c1	–	–	–	–	–	–
COc1ccc(C2=NOC(C(=O)NCc3ccc(F)cc3)C2)cc1OC (configuration not stated)	–	–	–	–	70	–
CCN(CC)c1ccc(-c2nn3c(-c4n[nH]c5c4CCC5)nnc3s2)cc1	–	56.1	–	–	70.2	–
Cc1nc(NCCNC(=O)c2ccco2)c2c(C)c(C)sc2n1	–	–	–	–	31.7	–
COc1ccc(C2CC(c3c(O)cc(C)oc3=O)=NCCS2)c(OC)c1 (configuration not stated)	–	–	–	–	65	–

Assay outcomes from PubChem.
